Measurements: paper PMC3288656 (Biochemical pharmacology, 2012)
Several values for one entry are separate records, joined by “and”; a condition that tells them apart may be missing. Equal values may be shown once. Marks after values point to notes of the source that are not given here.

Key:
CB1Rs [1] = molecular target: T1, CB1Rs (Mus musculus, UniProt P47746); assay: [35S]GTPγS binding assay; format: biochemical; details: for [35S]GTPγS Binding Emax: concentration-effect curves, mouse brain homogenates, n=3–4; for intrinsic activity at CB1Rs: conclusion from [35S]GTPγS binding data
T1 sequence (P47746 whole entry): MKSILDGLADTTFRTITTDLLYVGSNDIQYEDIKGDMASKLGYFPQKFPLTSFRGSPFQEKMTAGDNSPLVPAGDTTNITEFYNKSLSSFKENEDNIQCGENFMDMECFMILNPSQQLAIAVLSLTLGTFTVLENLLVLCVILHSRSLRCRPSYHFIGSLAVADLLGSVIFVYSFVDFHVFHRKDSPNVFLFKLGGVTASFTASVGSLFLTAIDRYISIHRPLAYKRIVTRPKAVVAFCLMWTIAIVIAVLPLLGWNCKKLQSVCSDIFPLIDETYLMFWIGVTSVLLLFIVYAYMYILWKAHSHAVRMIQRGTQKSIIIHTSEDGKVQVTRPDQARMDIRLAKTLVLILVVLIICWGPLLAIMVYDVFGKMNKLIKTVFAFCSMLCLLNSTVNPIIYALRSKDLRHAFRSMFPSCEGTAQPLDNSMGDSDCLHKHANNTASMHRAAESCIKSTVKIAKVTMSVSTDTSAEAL

analgesia (tail flick) = assay: Cannabinoid tetrad: analgesia, tail-flick latency; format: in vivo, NIH Swiss mice
Summary of the method: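 Male NIH Swiss mice (~25–30 g, drug-naïve, groups of 5 or 6) received i.p. test compound in ethanol:emulphor:saline 1:1:18 at 10 mL/kg. Radiant-heat tail flick used sensitivity 150 and light intensity 369, calibrated so untreated mice respond in 2–4 s, with a 10 s cutoff. The photobeam break stopped the timer. One trial per mouse at 0, 10, 30 and 60 min post-dose.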

[2] = test system: core body temperature (hypothermia); assay: Cannabinoid tetrad: core body temperature by biotelemetry; format: in vivo, NIH Swiss mice; details: for minimum core body temperature recorded / time to maximal core body temperature reduction (Tmax): 10 mg/kg, i.p.
locomotor activity = assay: Cannabinoid tetrad: locomotor activity by biotelemetry; format: in vivo, NIH Swiss mice; details: for locomotor activity: mice
Summary of the method: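 Abdominal biotelemetry probes were implanted in male NIH Swiss mice under ketamine 100 mg/kg plus xylazine 10 mg/kg i.p., with at least 7 days recovery. Mice were housed singly, acclimated at least 2 h, and gave at least 1 h of baseline. They were then dosed i.p. in 1:1:18 ethanol:emulphor:saline (10 mL/kg) and moved to a fresh-bedding cage. Activity was logged every 5 min for at least 10 h. Groups of 5 or 6.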

catalepsy = assay: Cannabinoid tetrad: catalepsy, horizontal bar test; format: in vivo, NIH Swiss mice
Summary of the method: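 Catalepsy was measured as time on a horizontal bar in male NIH Swiss mice (groups of 5 or 6, drug-naïve). Dosing was i.p. in 1:1:18 ethanol:emulphor:saline (10 mL/kg). The steel bar was 0.5 cm in diameter and sat 4.0 cm above a platform. Forelimbs went on the bar and hindlimbs on the platform in a rearing posture. Timing ran until both paws left the bar, maximum 30 s. Single trial per time point at 0, 10, 30 and 60 min.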

CB1Rs [3] = molecular target: T1, CB1Rs; assay: Competition receptor binding with [3H]CP-55,940 in mouse brain homogenates
[4] = drug 10 μM (receptor-saturating)
[5] = JWH-018 3 mg/kg i.p. alone, mice
[6] = 10 mg/kg, i.p., relative to vehicle
[7] = drug 1 μM co-incubated with CB1R antagonist O-2050 1 μM
[8] = M4 10 mg/kg i.p. + JWH-018 3 mg/kg i.p. vs JWH-018 alone

CCCCCCC(C)(C)c1ccc([C@@H]2C[C@H](O)CC[C@H]2CCCO)c(O)c1 [CP-55,940, reference compound]
[35S]GTPγS Binding Emax (CB1Rs [1]): 0.26 ± 0.01 ^a pmole/mg | intrinsic activity at CB1Rs (CB1Rs [1]): full CB1R agonists | [35S]GTPγS Binding (CB1Rs [1]; drug 100 nM): 0.20 ± 0.04 pmol/mg | [35S]GTPγS Binding + O-2050 (1 μM) (CB1Rs [1]; drug 100 nM co-incubated with CB1R antagonist O-2050 1 μM): 0.06 ± 0.03 pmol/mg | [35S]GTPγS Binding (CB1Rs [1]; [4]): 0.32 ± 0.02 pmole/mg and 0.32 ± 0.02 ^c, pmole/mg

CCCCCn1cc(C(=O)c2cccc3ccccc23)c2ccccc21 [JWH-018, reference compound]
analgesia (tail flick assay) (analgesia (tail flick); [5]): robust analgesia | maximal decrease in core body temperature to [2, 5]: 30.28 +/− 0.71 °C | locomotor activity (locomotor activity; JWH-018 3 mg/kg i.p. alone): locomotor suppression | EC50 (CB1Rs [1]; read-out: EC50 for G-protein activation, JWH-018 alone): 8 nM | catalepsy (catalepsy; [5]): catalepsy

CCCCn1cc(C(=O)c2cccc3ccccc23)c2ccccc21 [JWH-073, (1-butyl-1H-indole-3-yl)-1-naphthalenyl-methanone, reference compound]
minimum core body temperature recorded ([2]; mice): 29.74 ± 1.44 °C | time to maximal core body temperature reduction (Tmax) ([2]; mice): 54.17 ± 5.23 min | locomotor activity (locomotor activity; [6]): locomotor suppression | [35S]GTPγS Binding Emax (CB1Rs [1]): 0.27 ± 0.01 ^a pmole/mg | intrinsic activity at CB1Rs (CB1Rs [1]): full CB1R agonists | [35S]GTPγS Binding (CB1Rs [1]; drug 1 μM): 0.27 ± 0.04 pmol/mg | [35S]GTPγS Binding + O-2050 (1 μM) (CB1Rs [1]; [7]): 0.07 ± 0.02 pmol/mg | [35S]GTPγS Binding (CB1Rs [1]; [4]): 0.28 ± 0.03 pmole/mg and 0.28 ± 0.03 ^c pmole/mg

CCCCn1cc(C(=O)c2cccc3ccccc23)c2c(O)cccc21 [M1]
minimum core body temperature recorded ([2]; mice): 30.32 ± 0.66 °C | time to maximal core body temperature reduction (Tmax) ([2]; mice): 58.00 ± 4.64 min | locomotor activity (locomotor activity; [6]): reduction of locomotor activity similar to that observed with administration of JWH-073 | [35S]GTPγS Binding Emax (CB1Rs [1]): 0.14 ± 0.01 ^b pmole/mg | intrinsic activity at CB1Rs (CB1Rs [1]): partial agonist activity | [35S]GTPγS Binding (CB1Rs [1]; drug 1 μM): 0.17 ± 0.01 pmol/mg | [35S]GTPγS Binding + O-2050 (1 μM) (CB1Rs [1]; [7]): 0.07 ± 0.01 pmol/mg | [35S]GTPγS Binding (CB1Rs [1]; [4]): 0.14 ± 0.01 pmole/mg and 0.14 ± 0.01 ^a pmole/mg

CCCCn1cc(C(=O)c2cccc3ccccc23)c2ccc(O)cc21 [M3]
intrinsic activity at CB1Rs (CB1Rs [1]): partial agonist activity | [35S]GTPγS Binding (CB1Rs [1]; drug 1 μM): 0.04 ± 0.00 pmol/mg | [35S]GTPγS Binding + O-2050 (1 μM) (CB1Rs [1]; [7]): 0.02 ± 0.01 pmol/mg | [35S]GTPγS Binding (CB1Rs [1]; [4]): 0.11 ± 0.02 pmole/mg and 0.11 ± 0.02 ^a, ^b pmole/mg | Ki (CB1Rs [3]; read-out: CB1R affinity (Ki), displacement of [3H]CP-55,940, mouse brain homogenates, n=4): 1280 ± 470 nM

CCCCn1cc(C(=O)c2cccc3ccccc23)c2cccc(O)c21 [M4]
antagonism of JWH-018-induced analgesia (analgesia (tail flick); [8]): no difference | JWH-018-induced hypothermia, area under the curve 0–500 minutes ([2]; M4 10 mg/kg i.p. + JWH-018 3 mg/kg i.p. vs JWH-018 alone, n=5): significantly attenuated hypothermia | change in body temperature ([2]; M4 10 mg/kg i.p. alone, mice): no significant change in body temperature | core body temperature minimum, JWH-018-induced hypothermia with M4 ([2]; M4 10 mg/kg i.p. co-administered with JWH-018 3 mg/kg i.p., mice): 33.09 +/− 0.70 °C | antagonism of JWH-018-induced locomotor suppression (locomotor activity; [8]): no difference | antagonism of CB1R agonists and inverse agonists in [35S]GTPγS binding (CB1Rs [1]; M4 10 μM with 100 nM CP, 1 μM JWH-018, 500 nM JWH-073, 10 μM Rimonabant or AM251): significantly antagonized | Schild plot slope (CB1Rs [1]; M4 against JWH-018): 0.97 | effect on basal [35S]GTPγS binding (CB1Rs [1]; M4 alone, 0.1 nM to 10 μM): neither significantly increased | intrinsic activity at CB1Rs (CB1Rs [1]): lacks significant intrinsic activity | antagonism of JWH-018-induced catalepsy (catalepsy; [8]): no difference

O=C(c1cccc2ccccc12)c1cn(CCCCO)c2ccccc12 [M5, 1-(4-hydroxybutyl-1H-indole-3-yl)(naphthalen-1-yl)-methanone]
intrinsic activity at CB1Rs (CB1Rs [1]): partial agonist activity | [35S]GTPγS Binding (CB1Rs [1]; drug 1 μM): 0.12 ± 0.00 pmol/mg | [35S]GTPγS Binding + O-2050 (1 μM) (CB1Rs [1]; [7]): 0.05 ± 0.01 pmol/mg | [35S]GTPγS Binding (CB1Rs [1]; [4]): 0.16 ± 0.02 pmole/mg and 0.16 ± 0.02 ^a pmole/mg

O=C(O)CCCn1cc(C(=O)c2cccc3ccccc23)c2ccccc21 [M6, 4-(3-(1-naphthoyl)-1H-indole-1-yl)-1-butanoic acid]
displacement of [3H]CP-55,940 specific binding (CB1Rs [3]; concentrations as high as 10 μM, n=3): less than 10%
